Most compounds without a hit are left out; they make up all but 2.9% or so of the library.
SIRT5 inh: inhibitors of human sirtuin-5 desuccinylase | inhibition, % at 15 µM | Q9NXA8 | 1.1% of 330,000 active | Purified SirT5, succinyl-peptide AMC, trypsin-coupled fluorescence | AID 652115; in the data active means inhibition above about 15%; inconclusive means no clear call, values can overlap the other calls
E-sel inducer: induces E-selectin expression in human endothelial cells; P16581; HUVEC E-selectin immunofluorescence imaging; normalized: neutral wells 0, TNF-alpha wells 100; 0.37% of 260,000 active; activation, % at 7.58 µM;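 active means mean E-selectin-positive cell signal at least 10% of the positive control, reached in at least 60% of replicates, without over 20% cell loss; inconclusive means no rule given, readout overlaps actives, possibly toxicity-flagged; inactive means the rest, including those meeting only one limit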
Target sequence (P16581 whole entry, looked up): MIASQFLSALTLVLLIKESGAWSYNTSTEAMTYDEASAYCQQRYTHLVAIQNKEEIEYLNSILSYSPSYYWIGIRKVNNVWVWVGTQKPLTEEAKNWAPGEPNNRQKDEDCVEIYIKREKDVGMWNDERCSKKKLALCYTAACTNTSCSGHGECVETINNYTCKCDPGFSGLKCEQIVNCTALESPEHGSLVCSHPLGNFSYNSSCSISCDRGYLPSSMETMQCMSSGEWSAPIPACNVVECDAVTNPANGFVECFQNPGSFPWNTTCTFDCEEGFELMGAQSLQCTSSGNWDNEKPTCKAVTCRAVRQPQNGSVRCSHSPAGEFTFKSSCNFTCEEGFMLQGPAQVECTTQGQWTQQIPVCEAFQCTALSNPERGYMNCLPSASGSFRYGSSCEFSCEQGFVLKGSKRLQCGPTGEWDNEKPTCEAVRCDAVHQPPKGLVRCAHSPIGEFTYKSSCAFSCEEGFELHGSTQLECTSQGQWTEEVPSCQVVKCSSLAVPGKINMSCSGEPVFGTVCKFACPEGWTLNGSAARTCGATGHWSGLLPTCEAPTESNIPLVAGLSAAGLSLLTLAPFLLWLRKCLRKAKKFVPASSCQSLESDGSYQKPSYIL
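Assay system: HUVEC, human umbilical vein endothelial cells / Amount: 3,000 HUVEC/well / Controls: TNF-alpha positive control, DMSO neutral control / Compound dosing: single concentration / Medium: EGM-2 over gelatin coat / Evaluation: percent E-selectin-positive cells / Signal: immunofluorescence imaging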
DENV2 CPE: protects cells from dengue virus 2 cytopathic effect; DENV2-infected cells, cytopathic effect rescue, plate reader; 1.7% of 350,000 active; AID 651640; CPE inhibition, % at 9.99 µM; in the data active means CPE inhibition above about 20%, passing the limit was not always enough; inconclusive means no clear call, values can overlap the other calls; tested in BHK-21 cells;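 further: 0% = median of neutral control wells and 100% = median of positive control wells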
The depositor's hits bear a star; ? = inconclusive; . = no result given.

SMILES	SIRT5 inh	E-sel inducer	DENV2 CPE
CCOc1ccc(CCN2C(=O)C(=O)N([C@@H](Cc3ccc(O)cc3)CN3CCC[C@H]3CN3C(=O)C(=O)NC[C@@H]3Cc3ccc(O)cc3)C[C@@H]2Cc2ccc(O)cc2)cc1	0.0	-0.2	-3.7
COc1cccc(NC(=S)N2C3CCCC2CC(NC(=O)C2CC2)C3)c1 (stereo not drawn)	.	-0.2	1.1
Cc1c(CC(=O)NCCC(=O)O)c(=O)oc2cc3occ(-c4ccccc4)c3cc12	-3.3	40.1*	3.2
C[C@H]1CN([C@@H](C)CO)C(=O)c2cc(Br)cnc2O[C@@H]1CN(C)C(=O)c1ccccn1	-0.5	-0.4	5.1
COc1ccc(S(=O)(=O)N(C)C[C@H]2OCCCC[C@H](C)Oc3ccc(NS(=O)(=O)c4ccccc4)cc3C(=O)N([C@H](C)CO)C[C@H]2C)cc1	14.2	.	12.4
C=CC[n+]1c(-c2ccc(Cl)cc2Cl)csc1Nc1ccc(NC(C)=O)cc1	1.1	.	?
C[C@@H]1CN([C@H](C)CO)C(=O)Cc2cc(NS(=O)(=O)c3ccc(Cl)cc3)ccc2O[C@H]1CN(C)C(=O)NC1CCCCC1	-0.5	2.7	36.5*
O=S1(=O)N[C@H](Cc2ccccc2)COc2cccc(N3CCN(Cc4ccccc4F)CC3)c21	1.0	0.0	?
CC(C)NC(=O)N(C)C[C@H]1OCCCC[C@H](C)Oc2ccc(NC(=O)Nc3ccc(F)cc3)cc2C(=O)N([C@@H](C)CO)C[C@H]1C	0.2	0.0	56.0*
CN(C(=O)CCOc1ccccc1)c1c(N)n(Cc2ccccc2)c(=O)[nH]c1=O	-2.1	.	-2.9
CCCN(C)C[C@H]1OCCCC[C@H](C)Oc2ccc(NC(=O)Nc3ccc(C(F)(F)F)cc3)cc2C(=O)N([C@@H](C)CO)C[C@H]1C	-1.3	0.1	1.3
O=C(NC(=S)Nc1cccc(O)c1)C1CCCCC1	-4.2	-0.1	1.8
Cc1c(C(=O)N2CCN(S(=O)(=O)c3ccccc3)CC2)oc2ccccc12	-1.0	0.0	1.3
CCC(=O)N[C@H]1C=C[C@@H](CC(=O)NCc2cc(F)cc(F)c2)O[C@H]1CO	1.3	0.1	7.8
C[C@H](CO)N1C[C@H](C)[C@H](CN(C)C)OCCCC[C@H](C)Oc2ccc(NC(=O)c3ccncc3)cc2C1=O	11.8	-0.1	5.4
C=C(C)C(=O)N1CC2(CC(c3cccc(NC(=O)/C=C\C)c3)=NO2)C[C@H]1C(N)=O (stereo partly drawn)	.	0.1	127.6*
COc1ccc2c3c(n(C)c2c1)[C@H](CO)N(C(=O)c1cccc(F)c1)CC31CCN(C(=O)c2cccc(F)c2)CC1	.	-0.8	2.4
CC(OC(=O)Cc1coc2ccc3ccccc3c12)C(=O)Nc1ncc(Cl)cc1Cl (stereo not drawn)	.	-0.6	.
C[C@H]1CN([C@@H](C)CO)C(=O)Cc2cc(NC(=O)Nc3cccc4ccccc34)ccc2O[C@@H]1CN(C)Cc1ccc(C(F)(F)F)cc1	2.8	.	6.1
CC(=O)N(Cc1ccccn1)Cc1ccco1	-5.7	.	0.8
C[C@H]1CN([C@@H](C)CO)C(=O)c2cc(NC(=O)Nc3ccc(C(F)(F)F)cc3)ccc2O[C@H]1CN(C)S(=O)(=O)c1ccccc1	7.6	-6.8	-10.6
CCOc1ccc(C(=O)CSCCC(=O)O)cc1	112.3*	0.6	2.0
C[C@H](CO)N1C[C@H](C)[C@@H](CN(C)C)OCCCC[C@H](C)Oc2ccc(NC(=O)c3ccncc3)cc2C1=O	-7.0	0.1	64.8*
Cc1ccc(S(=O)(=O)Nc2cccc3c2O[C@@H](CN(C)C(=O)Nc2ccc4c(c2)OCO4)[C@H](C)CN([C@H](C)CO)C3=O)cc1	-3.4	-0.3	-4.2
CC(C)c1ccc(/C=C2\SC(=S)N(CC(=O)NCCCN3CCOCC3)C2=O)cc1	1.8	0.6	-2.4
SMILES	SIRT5 inh	E-sel inducer	DENV2 CPE
O=C(Cc1cccc(NC(=O)C2CCCN(C(=O)c3ccccc3)C2)c1)Nc1ccc(C(=O)N2CCOCC2)cc1 (stereo not drawn)	0.4	-0.1	15.9
COc1ccc(NC(=O)Nc2ccc3c(c2)C(=O)N([C@H](C)CO)C[C@@H](C)[C@@H](CN(C)C)OCCCC[C@@H](C)O3)cc1	-1.3	-0.3	-6.5
C[C@H](CO)N1C[C@H](C)[C@H](CN(C)CC2CCCCC2)Oc2ccc(NS(=O)(=O)c3ccc(F)cc3)cc2CC1=O	9.6	-0.4	-7.3
Cc1noc(C)c1NC(=O)Nc1ccc2c(c1)C(=O)N([C@H](C)CO)C[C@@H](C)[C@@H](CN(C)Cc1ccc(Cl)c(Cl)c1)OCCCC[C@H](C)O2	-1.8	-0.1	9.1
COC(=O)N1C(=O)[C@](c2ccsc2)(C(C)C)N1C(=O)OC	1.1	-0.1	47.8*
O=[N+]([O-])c1cnccc1Nc1ccc(Cl)cc1	-2.0	0.1	-4.2
CN1C(=S)SC(C)(NO)C1(C)C (stereo not drawn)	-7.0	.	-2.3
CCc1ccc(N2NC(=O)/C(=C/C=C/c3ccco3)C2=O)cc1	-3.2	0.0	-9.0
COc1ccc(S(=O)(=O)Nc2ccc3c(c2)C(=O)N([C@@H](C)CO)C[C@@H](C)[C@H](CN(C)S(=O)(=O)c2ccc(Cl)cc2)OCCCC[C@H](C)O3)cc1	0.9	1.6	-4.2
CC1CN(C)C(C)CC1OC(=O)C(c1ccccc1)c1ccccc1 (stereo not drawn)	0.2	1.3	5.4
Cc1nnc(NC(=O)c2ccccc2NC(=O)c2ccccc2)s1	-1.3	-0.7	5.0
CCCCc1c(-c2ccccc2OC)ncn1CCc1ccccc1Cl	.	-0.2	32.0*
CCN(CC)CCCNC(=S)N1CCN(c2nc3ccccc3n2CC)CC1	-6.9	0.3	41.1*
CCC(=O)N1[C@@H]2Cn3c(cccc3=O)[C@H]1[C@@H](C(=O)N1CCc3ccccc3C1)[C@@H]2CO	3.2	-0.3	15.4
CCCN1CCC(NC(=O)Nc2ccc([N+](=O)[O-])cc2)CC1	16.6*	-0.1	.
Cc1ccc(S(=O)(=O)Nc2cccc3c2O[C@@H](CN(C)S(=O)(=O)c2cccs2)[C@H](C)CN([C@H](C)CO)C3=O)cc1	3.8	-0.3	1.5
O=C(C1CCCC1)N1CC[C@@H]2[C@H](CO)Nc3ccc(C4=CCCCC4)cc3[C@@H]21	-7.8	50.1*	-3.6
Cc1cccc(NC(=O)c2cc(-c3cc(C)ccc3O)n[nH]2)c1	-2.3	14.3	-2.8
Oc1ccc(Br)cc1-c1cc(-c2ccccc2Cl)[nH]n1	-7.2	.	-4.2
C[C@H](CO)N1C[C@H](C)[C@H](CN(C)C(=O)Nc2ccccc2)Oc2ccc(NS(=O)(=O)c3ccccc3)cc2CC1=O	0.1	0.2	33.6*
Cc1noc(C)c1NC(=O)Nc1cccc2c1O[C@H](CN(C)Cc1ccc(C(=O)O)cc1)[C@H](C)CN([C@H](C)CO)C2=O	3.8	.	-1.1
CC(=O)NC[C@H]1[C@@H](c2ccc(-c3ccccc3)cc2)[C@@H](CO)N1C(=O)C1CCC1	0.3	0.3	31.4*
COc1cccc(-c2ccc3c(c2)[C@H]2[C@H](CCN2C(=O)Nc2ccccc2OC)[C@H](CO)N3C)c1	0.7	-0.2	15.5
C[C@@H]1CCCCO[C@H](CN(C)S(=O)(=O)c2cn(C)cn2)[C@@H](C)CN([C@H](C)CO)C(=O)c2cc(NS(=O)(=O)c3ccc(Cl)cc3)ccc2O1	-1.9	.	9.0
Cc1cccc(S(=O)(=O)N[C@@H]2CC[C@@H](CCNC(=O)c3cnccn3)O[C@@H]2CO)c1	1.8	-0.3	30.7*
C[C@H](CO)N1C[C@H](C)[C@H](CN(C)S(=O)(=O)c2ccc(Cl)cc2)Oc2ccc(NC(=O)Cc3ccccc3)cc2C1=O	-1.7	36.3*	11.0
CCNC(=O)C[C@@H]1CC[C@H]2[C@H](COc3ccc(NC(=O)NC(C)C)cc3C(=O)N2C)O1	-2.8	0.0	-5.5
C[C@@H]1CCCCO[C@H](CN(C)S(=O)(=O)c2ccc(Cl)cc2)[C@@H](C)CN([C@@H](C)CO)C(=O)c2cc(NS(=O)(=O)c3ccc(Cl)cc3)ccc2O1	11.0	0.2	-3.1
CCCS(=O)(=O)NC(=O)C1(C)CCN(C(=O)c2cccs2)C1 (stereo not drawn)	20.2*	0.3	-6.5
NNC(=O)Cn1c(-c2ccccc2)cc2ccccc21	21.2*	0.7	9.4

Screens: PubChem BioAssay, Broad Institute
